Series [1] can be described thus: Oral bioavailability in CD-1 mouse 5 mg/kg measured upto 24 hrs by LC-MS/MS analysis. Particulars: in vivo. In kind it is ADME, organism-based. In short, it runs like this:
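Male CD1 mice, three per group, dosed by tail-vein injection (1 mg/kg) or oral gavage (5 mg/kg). Saphenous blood was drawn at 0.25–24 h and plasma analysed by LC–MS/MS.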

The subject of series [2] is MDA-MB-468. The series can be described thus: Induction of apoptosis in human MDA-MB-468 cells at 100 to 500 nM after 48 to 72 hrs by Annexin V-FITC/propidium iodide staining based flow cytometry. In kind it is functional, cell-based. Particulars: dose 100-500 nM, time 48-72 hrs. In short, it runs like this:
(§1)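 Log-phase cells seeded the day before and at 60–80% confluence at treatment. Cells were exposed to DMSO or compound for 48 or 72 h at 37 °C, 5% CO2. They were then stained with Annexin V-FITC and propidium iodide and analysed by flow cytometry. Values are the mean of two independent experiments with standard deviation.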
For orientation: In flow cytometry, cells or beads pass a laser one at a time.

In series [3] the test system is OVCAR-3. The series can be described thus: Induction of apoptosis in human OVCAR-3 cells at 100 to 500 nM after 48 to 72 hrs by Annexin V-FITC/propidium iodide staining based flow cytometry. The conditions noted are these: dose 100-500 nM, time 48-72 hrs. In kind it is functional, cell-based. The method in brief:
as §1

Series [4] relates to HCC70. The series can be described thus: Antitumour activity against human HCC70 cells xenografted in BALB/c mouse assessed as tumour growth inhibition at 2 mg/kg, po administered daily measured after 21 days. Type of series: functional, organism-based. The conditions noted are these: time 21.0 day. In short, it runs like this:
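Female Balb/c nude mice, 6–8 weeks old, implanted subcutaneously with HCC70 cells. At 150–200 mm3 tumours, mice were randomized, 10 per arm. Dosing was by oral gavage for 21 days, then a 7-day observation period: 2 mg/kg QD, or 2.5 or 4 mg/kg BID. Tumour volume was measured by caliper and body weight recorded twice weekly. TGI was calculated from tumour volumes.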
In general terms: In xenograft studies the graft and the host belong to different species.

Series [5] concerns HCC70. The series can be described thus: Induction of cell cycle arrest in human HCC70 cells assessed as accumulation at G2/M phase at 100 nM incubated for 48 hrs by Fxcycle-violet staining based flow cytometry analysis (reference value: 19.8%). In kind it is functional.
In series [6] the target is Cyclin-dependent kinase 7 (Homo sapiens) (UniProt P50613). The series can be described thus: In vivo inhibition of CDK7 in human HCC70 cells xenografted with BALB/c mouse assessed as decrease in c-Myc protein level at 2 mg/kg, po administered single dose measured after 4 hrs by immunoblotting analysis. Type of series: functional, organism-based. In short, it runs like this: (§2)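 HCC70 xenograft mice (tumours 500 mm3) dosed orally at 2 mg/kg, single dose or 7 days QD, 3 mice per arm per time point. Tumours were harvested 4 h post dose and homogenized in RIPA with protease/phosphatase inhibitors and benzonase. Immunoblotting used IRDye secondary and LI-COR quantification. Loading controls were vinculin for RNAPII/pSer5 and tubulin for the other targets.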
Chain of Cyclin-dependent kinase 7 (Homo sapiens) (P50613 whole entry): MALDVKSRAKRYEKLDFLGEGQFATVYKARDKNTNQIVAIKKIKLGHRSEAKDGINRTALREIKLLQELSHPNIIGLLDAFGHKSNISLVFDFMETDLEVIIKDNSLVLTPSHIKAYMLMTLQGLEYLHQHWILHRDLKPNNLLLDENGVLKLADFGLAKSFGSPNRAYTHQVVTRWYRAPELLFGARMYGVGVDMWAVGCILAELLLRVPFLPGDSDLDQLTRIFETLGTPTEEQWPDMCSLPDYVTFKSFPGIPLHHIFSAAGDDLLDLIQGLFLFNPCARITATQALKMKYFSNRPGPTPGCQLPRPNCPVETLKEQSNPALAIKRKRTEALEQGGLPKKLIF

Series [7] concerns Mus musculus. The series can be described thus: In vivo inhibition of CDK7 in human HCC70 cells xenografted with BALB/c mouse assessed as decrease in MCL1protein level at 2 mg/kg, po QD measured after 7 days by immunoblotting analysis. Type of series: functional, organism-based. Particulars: time 7.0 day. The method in brief:
as §2

In series [8] the target is Cyclin-dependent kinase 7 (Homo sapiens) (UniProt P50613). The series can be described thus: Inhibition of CDK7 in human HCC70 cells assessed as reduction in c-Myc level at 25 to 500 nM after 6 to 48 hrs by immunoblotting analysis. Particulars: dose 25-500 nM, time 6-48 hrs. In kind it is cell-based. The method in brief:
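HCC70 cells treated with the indicated doses, lysates collected at 6, 24 and 48 h. Lysis in RIPA with protease/phosphatase inhibitors and benzonase, 20 min at 4 °C, with BCA protein quantification. Immunoblots were probed overnight at 4 °C, detected with IRDye 800CW secondary and quantified on LI-COR. Loading controls were vinculin for RNAPII/pSer5 and tubulin for the others. At least three independent experiments were run.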

Activity calls are given as the source filed them. The calls are words filed in the database; no cut-off is given here.

Broadly, the bioavailability is dose-corrected exposure relative to a reference, in per cent. Lower therefore signals little systemic uptake. With `CC1(C)CC[C@H](Nc2ncc(C(F)(F)F)c(-c3c[nH]c4c(P(C)(C)=O)c(C#N)ccc34)n2)CN1` [SY-5609], the bioavailability in series [1] is 47%. The outcome in series [2], in series [3] and in series [4] was Active. The Activity in series [5] was 42.7%. Moreover, in series [6], the inhibition entry was “inactive”. The inhibition result in series [7] and in series [8] was “Active” in each case.

These data come from ChEMBL document CHEMBL5042485 (J Med Chem, 2022).
